Assay results published in publication PMC7614232 (Organic & biomolecular chemistry, 2022).
Read-outs that look alike come from different tables or passages of the source.

Tests used:
Format in all cases: biochemical
[1] = biological target: T1, JBMan (Jack bean α-mannosidase) (Canavalia ensiformis, UniProt C0HJB3); assay: α-mannosidase inhibition assay with pNP-Man, JBMan
T1 sequence (C0HJB3 1-981): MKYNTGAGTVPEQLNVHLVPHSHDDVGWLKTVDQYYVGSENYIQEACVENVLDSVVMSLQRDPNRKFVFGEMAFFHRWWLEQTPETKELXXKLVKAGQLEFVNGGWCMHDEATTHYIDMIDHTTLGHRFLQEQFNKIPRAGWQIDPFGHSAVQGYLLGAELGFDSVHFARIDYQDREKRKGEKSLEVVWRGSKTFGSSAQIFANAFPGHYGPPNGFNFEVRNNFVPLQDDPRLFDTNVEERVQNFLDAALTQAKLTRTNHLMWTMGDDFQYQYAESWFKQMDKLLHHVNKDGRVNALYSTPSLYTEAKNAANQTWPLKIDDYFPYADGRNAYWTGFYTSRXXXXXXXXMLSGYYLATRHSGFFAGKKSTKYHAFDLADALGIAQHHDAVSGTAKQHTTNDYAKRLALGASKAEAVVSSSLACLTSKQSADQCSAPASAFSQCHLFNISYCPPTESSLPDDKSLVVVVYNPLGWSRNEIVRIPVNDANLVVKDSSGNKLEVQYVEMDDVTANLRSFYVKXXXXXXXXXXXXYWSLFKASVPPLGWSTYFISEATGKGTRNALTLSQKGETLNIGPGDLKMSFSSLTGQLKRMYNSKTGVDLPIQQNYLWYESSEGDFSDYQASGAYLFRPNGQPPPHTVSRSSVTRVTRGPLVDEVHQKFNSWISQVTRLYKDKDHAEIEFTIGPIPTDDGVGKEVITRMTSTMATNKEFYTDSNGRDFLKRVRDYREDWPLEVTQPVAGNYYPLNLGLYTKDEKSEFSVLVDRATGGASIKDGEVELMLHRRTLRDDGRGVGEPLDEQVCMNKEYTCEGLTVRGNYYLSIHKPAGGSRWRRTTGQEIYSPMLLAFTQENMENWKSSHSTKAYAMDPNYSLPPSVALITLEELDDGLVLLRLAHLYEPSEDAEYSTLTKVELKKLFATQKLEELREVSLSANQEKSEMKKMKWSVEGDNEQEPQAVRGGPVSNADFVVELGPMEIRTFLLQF
Procedure, shortened: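 Commercial jack bean α-mannosidase (0.05 μg protein) in 50 mM acetate buffer, pH 5.0. Compound taken from a 50 mM DMSO solution, diluted in water, and preincubated with enzyme 5 min at rt. pNP-Man was added and the reaction ran 1-2 h at 37 °C. Stopped with 0.5 M sodium carbonate; p-nitrophenol read at 405 nm. […] Three independent experiments in duplicate.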

[2] = biological target: T2, AMAN-2 (Golgi α-mannosidase) (Caenorhabditis elegans, UniProt Q2PJ74); assay: α-mannosidase inhibition assay with pNP-Man, AMAN-2; conditions: for SI^b = IC50(JBMan)/IC50(AMAN-2): selectivity index
T2 sequence (Q2PJ74 27-1145): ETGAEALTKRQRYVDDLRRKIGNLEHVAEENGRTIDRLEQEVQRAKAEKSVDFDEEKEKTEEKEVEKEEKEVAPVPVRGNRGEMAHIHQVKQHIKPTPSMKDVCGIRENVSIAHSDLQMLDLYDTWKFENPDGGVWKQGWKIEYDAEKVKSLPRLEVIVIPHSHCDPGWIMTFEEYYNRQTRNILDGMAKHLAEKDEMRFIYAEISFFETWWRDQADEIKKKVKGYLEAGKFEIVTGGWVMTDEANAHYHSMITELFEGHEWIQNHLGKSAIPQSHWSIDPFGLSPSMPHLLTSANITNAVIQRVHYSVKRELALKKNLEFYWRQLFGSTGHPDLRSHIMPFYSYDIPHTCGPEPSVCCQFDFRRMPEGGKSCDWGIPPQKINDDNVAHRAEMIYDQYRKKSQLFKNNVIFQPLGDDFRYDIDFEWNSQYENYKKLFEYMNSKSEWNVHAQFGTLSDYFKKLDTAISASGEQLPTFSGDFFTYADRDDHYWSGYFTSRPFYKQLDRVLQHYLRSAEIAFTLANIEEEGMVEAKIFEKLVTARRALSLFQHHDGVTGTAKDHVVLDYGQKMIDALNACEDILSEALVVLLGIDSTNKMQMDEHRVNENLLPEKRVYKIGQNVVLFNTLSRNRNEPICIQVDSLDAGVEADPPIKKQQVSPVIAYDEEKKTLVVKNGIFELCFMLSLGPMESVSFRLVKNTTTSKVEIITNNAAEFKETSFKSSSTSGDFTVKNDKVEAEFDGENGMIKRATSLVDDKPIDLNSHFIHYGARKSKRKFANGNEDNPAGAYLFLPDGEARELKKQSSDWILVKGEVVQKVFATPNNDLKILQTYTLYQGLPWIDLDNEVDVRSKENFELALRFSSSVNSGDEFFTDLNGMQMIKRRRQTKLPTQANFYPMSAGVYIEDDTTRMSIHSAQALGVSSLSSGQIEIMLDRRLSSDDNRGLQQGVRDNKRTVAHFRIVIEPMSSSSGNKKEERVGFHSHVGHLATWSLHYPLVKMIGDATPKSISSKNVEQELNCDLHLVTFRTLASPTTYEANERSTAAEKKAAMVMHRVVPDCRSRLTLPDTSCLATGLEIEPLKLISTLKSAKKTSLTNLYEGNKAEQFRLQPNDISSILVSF

[3] = test system: Golgi-type mannosidases (GMIIb and AMAN-2); assay: inhibition of and selectivity toward Golgi-type mannosidases, stated jointly; conditions: IC50(LManII)/IC50(GMIIb) or IC50(JBMan)/IC50(AMAN-2)
[4] = read-out: IC50 JBMan, 2 mM pNP-Man, pH 5.0
[5] = read-out: Ki JBMan, Dixon plots, pNP-Man 0.5-4 mM, pH 5.0
[6] = read-out: IC50 AMAN-2, 2 mM pNP-Man, pH 6.0
[7] = read-out: Ki AMAN-2, Dixon plots, pNP-Man 0.5-4 mM, pH 6.0

Row | SMILES | IC50 [1] [µM] | IC50 [2] [µM] | SI^b = IC50(JBMan)/IC50(AMAN-2) [2] | IC50 [1, 4] [µM] | IC50 [2, 6] [µM] | further results
1 | OC[C@@H]1[C@H](O)[C@H](O)CN1Cc1ccccc1 [Compound 4, N-Benzyl-1,4-dideoxy-1,4-imino-d-lyxitol] | 1080 ± 185 | 8.7 ± 0.1 | 124 | – | – | –
2 | Cl.N=C(N)NCc1ccc(CN2C[C@@H](O)[C@@H](O)[C@H]2CO)cc1 [Compound 9, 1,4-Dideoxy-N-4-guanidinomethylbenzyl-1,4-imino-d-lyxitol hydrochloride] | – | – | 9 | 115 ± 6.7 | 12.5 ± 0.1 | Ki [1, 5]: 52.4 µM; Ki [2, 7]: 10.3 µM
3 | OCC1C(O)C(O)CN1Cc1ccc(I)cc1 (stereo not drawn) [Compound 16, 1,4-Dideoxy-1,4-imino-N-4-iodobenzyl-d-lyxitol] | – | – | 269 | 940 ± 24 | 3.5 ± 0.1 | –
4 | OC[C@@H]1[C@H](O)[C@H](O)CN1Cc1ccc2ccccc2c1 [Compound 17, 1,4-Dideoxy-1,4-imino-N-(naphthalen-2-ylmethyl)-d-lyxitol] | – | – | 812 | 1950 ± 250 | 2.4 ± 0.1 | selectivity index (SI) toward Golgi-type enzymes [3]: > 100; IC50 ([2]; read-out: IC50 AMAN-2, 2 mM pNP-Man, pH 6.0, listed as N-2-naphtylmethyl): 7.6 µM
5 | OCC1C(O)C(O)CN1CCc1cccc2ccccc12 (stereo not drawn) [Compound 18, 1,4-Dideoxy-1,4-imino-N-(2-(naphthalen-1-yl)ethyl)-d-lyxitol] | – | – | 86 | 18 ± 1.7 | 0.21 ± 0.1 | Ki [1, 5]: 6.5 µM; Ki [2, 7]: 0.15 µM
6 | OC[C@@H]1[C@H](O)[C@H](O)CN1CC1CCCCC1 [Compound 19, N-Cyclohexylmethyl-1,4-dideoxy-1,4-imino-d-lyxitol] | 1290 ± 113 | 17.3 ± 0.1 | 75 | – | – | –
7 | OC[C@@H]1[C@H](O)[C@H](O)CN1CC1CCOCC1 [Compound 20] | – | – | 30 | 2550 ± 63 | 84.3 ± 0.1 | –
8 | CCCCCCCCCCCCN1C[C@@H](O)[C@@H](O)[C@H]1CO [Compound 21, 1,4-Dideoxy-N-dodecyl-1,4-imino-d-lyxitol] | 20.3 ± 4.4 | 2.3 ± 0.1 | 9 | – | – | –
9 | Cl.N=C(N)NCCCCCCCCCCN1C[C@@H](O)[C@@H](O)[C@H]1CO [Compound 25, 1,4-Dideoxy-N-(10-guanidinodecyl)-1,4-imino-d-lyxitol hydrochloride] | 8.3 ± 1.2 | 2.7 ± 0.1 | 3 | – | – | –
10 | Cl.N=C(N)CCCCCCCCCN1C[C@@H](O)[C@@H](O)[C@H]1CO [Compound 26, N-(9-amidinononyl)-1,4-dideoxy-1,4-imino-d-lyxitol hydrochloride] | 4.7 ± 1.2 | 1.4 ± 0.1 | 3 | – | – | Ki [1]: 1.4 µM; Ki [2]: 0.78 µM
